In ChEMBL document CHEMBL1125740, “Heterocyclic quinones. 17. A new in vivo active antineoplastic drug: 6,7-bis(1-aziridinyl)-4-[[3-(N,N-dimethylamino)propyl]amino]-5,8- quinazolinedione” (J Med Chem, 1991):
Values joined by “and” are separate entries in the source; they are usually repeats but may differ in a detail not shown here. Equal values may be shown once.

Legend:
P388 [1] = test: Compound was evaluated in vivo for antitumor activity after intraperitoneal administration against P388/L-PAM(14) for tumor free survivors at an optimal dose of 0.125 mg/kg/injection at 1,4,7,11 day schedule.; assay type: functional, Mus musculus
P388 [2] = test: Compound was evaluated in vivo for antitumor activity after intraperitoneal administration against P388/L-PAM(12) for tumor free survivors at an optimal dose of 0.75 mg/kg/injection; assay type: functional, Mus musculus
P388 [3] = test: Compound was evaluated in vivo for antitumor activity after intraperitoneal administration against P388/L-PAM(14) for % increase in life span at an optimal dose of 0.25 mg/kg/injection at 1,4,7,11 day schedule.; assay type: functional; conditions: Mus musculus, P388, ip
P388 [4] = test: Compound was evaluated in vivo for antitumor activity after intraperitoneal administration against P388 (1313) for total dose at an optimal dose of 1 mg/kg/injection; assay type: functional, Mus musculus
P388 [5] = test: Compound was evaluated in vivo for antitumor activity after intraperitoneal administration against P388/L-PAM(14) for tumor free survivors at an optimal dose of 0.25 mg/kg/injection at 1,4,7,11 day schedule.; assay type: functional, Mus musculus
P388 [6] = test: Compound was evaluated in vivo for antitumor activity after intraperitoneal administration against P388/L-PAM(14) for total dose at an optimal dose of 0.4 mg/kg/injection at 1,2,3,4 day schedule.; assay type: functional, Mus musculus
P388 [7] = test: Compound was evaluated in vivo for antitumor activity after intraperitoneal administration against P388/L-PAM(12) for % increase in life span at an optimal dose of 0.75 mg/kg/injection; assay type: functional; conditions: Mus musculus, P388, ip
L1210 [8] = test: Compound was evaluated in vivo for antitumor activity after intraperitoneal administration against L1210(935)for change in body weight at an optimal dose of 0.4 mg/kg/injection at 1-4 day schedule.; assay type: functional, Mus musculus
Procedure, shortened: (§1)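 L1210 leukemia, maintained in DBA/2 mice, was given ip as 10⁵ cells on day 0 to F1 hybrid or strain-of-origin mice over 18 g, in groups of 8. Dosing was ip from day 1, and mortality was checked daily. Median day of death counts dying mice only. %ILS = 100×(treated − control median day of death)/control median. Tumor-free survivors were counted on day 60. Weight change is g/mouse at nadir.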

L1210 [9] = test: Compound was evaluated in vivo for antitumor activity after intraperitoneal administration against L1210(935) for median day of death at an optimal dose of 0.1 mg/kg/injection at 1-4 day schedule.; assay type: functional, Mus musculus; procedure, shortened: as §1
[10] = Compound was evaluated in vivo for antitumor activity against mammary adenocarcinoma 16/C after injecting the compound intravenously for toxicity related death.; assay type: functional, Mus musculus
Procedure, shortened: (§2)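 30-60 mg tumor fragments implanted sc by trocar on day 0 into C57Bl/6-derived hosts (B16) or C3H/He-derived hosts (16/C). Drug given iv on days 6, 9 and 13 (B16) or 6, 9 and 12 (16/C), 10 mice per group. Tumors measured by caliper. T/C % taken from median tumor burden of treated vs control groups on day 15 (B16) or day 14 (16/C). Body weight change per mouse recorded at nadir.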

L1210 [11] = test: Compound was evaluated in vivo for antitumor activity after intraperitoneal administration against L1210(935) for mortality range at an optimal dose of 0.25 mg/kg/injection at 1,4,7,11day schedule.; assay type: functional, Mus musculus; procedure, shortened: as §1
P388 [12] = test: Compound was evaluated in vivo for antitumor activity after intraperitoneal administration against P388 (1313) for tumor free survivors at an optimal dose of 0.25 mg/kg/injection; assay type: functional, Mus musculus
P388 [13] = test: Compound was evaluated in vivo for antitumor activity after intraperitoneal administration against P388 (1313) for total dose at an optimal dose of 0.2 mg/kg/injection; assay type: functional, Mus musculus
P388 [14] = test: Compound was evaluated in vivo for antitumor activity after intraperitoneal administration against P388/L-PAM(14) for % increase in life span at an optimal dose of 0.1 mg/kg/injection at 1,2,3,4 day schedule.; assay type: functional; conditions: Mus musculus, P388, ip
B16 [15] = test: Compound was evaluated in vivo for antitumor activity against B16 melanoma 1 after injecting the compound intravenously for percent T/C (value in parentheses indicates the day of evaluation); assay type: functional, Mus musculus
L1210 [16] = test: Compound was evaluated in vivo for antitumor activity after intraperitoneal administration against L1210(935)for % increase in life span at an optimal dose of 0.2 mg/kg/injection at 1-4 day schedule.; assay type: functional; conditions: Mus musculus, L1210, ip; procedure, shortened: as §1
P388 [17] = test: Compound was evaluated in vivo for antitumor activity after intraperitoneal administration against P388 (1303) for mortality range at an optimal dose of 0.75 mg/kg/injection; assay type: functional, Mus musculus
L1210 [18] = test: Compound was evaluated in vivo for antitumor activity after intraperitoneal administration against L1210(935)for % increase in life span at an optimal dose of 0.1 mg/kg/injection at 1-4 day schedule.; assay type: functional; conditions: Mus musculus, L1210, ip; procedure, shortened: as §1
L1210 [19] = test: Compound was evaluated in vivo for antitumor activity after intraperitoneal administration against L1210(935)for % increase in life span at an optimal dose of 1 mg/kg/injection at 1 day schedule.; assay type: functional; conditions: Mus musculus, L1210, ip, 24 h; procedure, shortened: as §1
P388 [20] = test: Compound was evaluated in vivo for antitumor activity after intraperitoneal administration against P388/L-PAM(12) for mortality range at an optimal dose of 0.75 mg/kg/injection; assay type: functional, Mus musculus
P388 [21] = test: Compound was evaluated in vivo for antitumor activity after intraperitoneal administration against P388/L-PAM(14) for median day of death at an optimal dose of 1 mg/kg/injection; assay type: functional, Mus musculus
P388 [22] = test: Compound was evaluated in vivo for antitumor activity after intraperitoneal administration against P388/L-PAM(14) for median day of death at an optimal dose of 0.4 mg/kg/injection at 1,2,3,4 day schedule.; assay type: functional, Mus musculus
P388 [23] = test: Compound was evaluated in vivo for antitumor activity after intraperitoneal administration against P388/L-PAM(14) for median day of death at an optimal dose of 0.1 mg/kg/injection at 1,2,3,4 day schedule.; assay type: functional, Mus musculus
L1210 [24] = test: Compound was evaluated in vivo for antitumor activity after intraperitoneal administration against L1210(935) for total dose at an optimal dose of 0.4 mg/kg/injection at 1-4 day schedule.; assay type: functional, Mus musculus; procedure, shortened: as §1
L1210 [25] = test: Compound was evaluated in vivo for antitumor activity after intraperitoneal administration against L1210(935) for median day of death at an optimal dose of 0.2 mg/kg/injection at 1-4 day schedule.; assay type: functional, Mus musculus; procedure, shortened: as §1
P388 [26] = test: Compound was evaluated in vivo for antitumor activity after intraperitoneal administration against P388/L-PAM(14) for mortality range at an optimal dose of 0.5 mg/kg/injection at one day schedule.; assay type: functional, Mus musculus
L1210 [27] = test: Compound was evaluated in vivo for antitumor activity after intraperitoneal administration against L1210(935)for change in body weight at an optimal dose of 0.2 mg/kg/injection at 1-4 day schedule.; assay type: functional, Mus musculus; procedure, shortened: as §1
[28] = Compound was evaluated in vivo for antitumor activity against mammary adenocarcinoma 16/C after injecting the compound intravenously for total dose.; assay type: functional, Mus musculus; procedure, shortened: as §2
P388 [29] = test: Compound was evaluated in vivo for antitumor activity after intraperitoneal administration against P388 (1313) for median day of death at an optimal dose of 0.25 mg/kg/injection; assay type: functional, Mus musculus
B16 [30] = test: Compound was evaluated in vivo for antitumor activity against B16 melanoma 2 after injecting the compound intravenously for toxicity related death.; assay type: functional, Mus musculus
P388 [31] = test: Compound was evaluated in vivo for antitumor activity after intraperitoneal administration against P388/L-PAM(14) for mortality range at an optimal dose of 0.125 mg/kg/injection at 1,4,7,11 day schedule.; assay type: functional, Mus musculus

SMILES: CN(C)CCCNc1ncnc2c1C(=O)C(N1CC1)=C(N1CC1)C2=O
- Survivors (P388 [1]): 0
- Survivors (P388 [2]): 0
- ILS at 0.25 mg/kg (P388 [3]): 18%
- Optimal dose (P388 [4]): 1 mg/kg
- Survivors (P388 [5]): 0
- Total dose (P388 [6]): 1.6 mg/kg
- ILS at 0.75 mg/kg (P388 [7]): 19%
- Change in body weight (L1210 [8]): 0.3 g mouse-1
- Median day of death (L1210 [9]): 14
- Toxicity [10]: 0
- Toxicity related death [10]: 0
- Mortality (L1210 [11]): 14 days
- Survivors (P388 [12]): 0
- Optimal dose (P388 [13]): 0.8 mg/kg
- ILS at 0.1 mg/kg (P388 [14]): 0%
- T/C (B16 [15]): 76%
- ILS at 0.2 mg/kg (L1210 [16]): 27%
- Mortality (P388 [17]): 65 days
- ILS at 0.1 mg/kg (L1210 [18]): 27%
- ILS at 1 mg/kg (L1210 [19]): 27%
- Mortality (P388 [20]): 19
- Median day of death (P388 [21]): 19
- Median day of death (P388 [22]): 20
- Median day of death (P388 [23]): 14
- Total dose (L1210 [24]): 1.6 mg/kg
- Median day of death (L1210 [25]): 14
- Mortality (P388 [26]): 22 days
- Change in body weight (L1210 [27]): 0.4 g mouse-1
- Total dose [28]: 1.2 mg/kg and 0.6 mg/kg
- Median day of death (P388 [29]): 19
- Toxicity (B16 [30]): 0
- Mortality (P388 [31]): 27 days
